Redox H2O2 prof = compounds producing H2O2 with reducing agent – biochemical, NIH compound library profiling, artefact control for MLSCN library redox annotation, primary screen. DTT-dependent redox cycling H2O2, phenol red/HRP absorbance; 100% = 100 µM peroxide control, 0% = buffer. activation, % at 10 µM. 200,000 tested, 0.03% active. AID 878, 2007;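 active means activation of at least 50% relative to the plate's high and low controls in the primary single-dose screen; inactive means activation below 50%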;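 further: compound incubated with DTT at 0.8 mM final as the reducing agent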
G6PDH counter = L. mesenteroides G6PDH inhibitors, counter-screen for G6PDH-coupled screening assays, biochemical, Leuconostoc mesenteroides enzyme. glucose-6-phosphate dehydrogenase [Leuconostoc mesenteroides]. Purified L. mesenteroides G6PDH, diaphorase/resazurin coupled fluorescence, 45 min. inhibition, % at 5 µM. 200,000 tested, 0.12% active. AID 1020, 2008
Lmaj promast = Leishmania major promastigote growth inhibition, primary screen | Leishmania major promastigotes, resazurin fluorescence viability | inhibition, % at 10 µM | 200,000 tested, 9% active | AID 1063, 2008;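 further: promastigotes grown with compound for 44 hours at 28 °C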
Diaph inh CS = diaphorase inhibitors and chemical oxidizers, primary screen, counter-screen for diaphorase-coupled primary assays, biochemical, uHTS, resorufin fluorescence. 190,000 tested, 0.69% active. diaphorase resazurin-to-resorufin fluorescence, NADH, 16 min; bacterial (C. kluyveri) enzyme, not human. AID 1217, 2008. inhibition, % at 20 µM;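 active means primary screen inhibition at 20 µM above a set limit, cut at about 50% in these data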
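Benchmarks: positive control wells lacking NADH, neutral wells with DMSO only. System: bacterial diaphorase enzyme (C. kluyveri). Input: 0.14 U/mL diaphorase, enzyme working solution. Detection: resorufin fluorescence, excitation 544 nm, emission 590 nm. Times: 16-min room-temperature incubation before reading.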
Diaph act CS = compounds boosting diaphorase resazurin reduction – biochemical, uHTS, resorufin fluorescence, counter-screen for diaphorase-coupled primary assays, primary screen | Diaphorase/resazurin coupled assay, 16 min; hits give high values; 1 = vehicle wells, 0 = NADH-free wells | activation factor at 20 µM | 190,000 tested, 0.005% active | AID 1229, 2008;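 active means diaphorase activity raised at least twofold by the compound at 20 µM; inactive means activation factor below 2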
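Assay system: bacterial diaphorase enzyme (C. kluyveri) / Input: enzyme 0.07 U/mL final / Medium: 50 mM HEPES pH 7.4 with 4.542 mM MgCl2, 0.005% Tween 20 / Doses: single compound dose of 20 µM, 1% DMSO final / Incubation: 16 min enzyme reaction, ambient temperature / Signal: fluorescence, excitation 544 nm and emission 590 nm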
PfGluPho inh = PfG6PD enzyme inhibitors, primary screen, biochemical, fluorescence intensity, uHTS. inhibition, % at 20 µM. PfGluPho enzyme, NADPH resazurin-diaphorase fluorescence. glucose-6-phosphate dehydrogenase-6-phosphogluconolactonase (Plasmodium falciparum 3D7). AID 504690, 2011. 350,000 tested, 0.78% active;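 active means inhibition reaching at least a set limit at 20 µM in the primary screen, cut at about 59% in these data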
Numbers stand for hits; . = inactive; / = not tested or not shown. The sample as a whole holds a higher share of hits than the screen did. Unless noted, no stated cut-off is given here; in the data, active means inhibition above about 50%; inactive means the rest.

SMILES	Redox H2O2 prof	G6PDH counter	Lmaj promast	Diaph inh CS	Diaph act CS	PfGluPho inh
COc1ccc(N2CCN(CCCNC(=O)C(=O)c3c(C)n(C)c4ccccc34)CC2)cc1	/	/	/	/	/	.
COCCC(=O)N(Cc1ccc2c(c1)OCO2)C(C(=O)NC1CCCCC1)c1ccncc1 (centres undefined)	.	.	.	.	.	.
Cn1c(N=Nc2ccccc2)nc2ccccc21	.	.	53	.	.	.
CCN(CC(=O)NCc1ccc(Cl)cc1)C(=O)CN1C(=O)NC(CC)(c2ccccc2)C1=O (centres undefined)	/	/	/	/	/	.
CNC(=O)CC1C(=O)N(c2ccc(OC)cc2)C(=S)N1NC(=O)c1cccc(F)c1 (centres undefined)	/	/	/	/	/	.
O=[N+]([O-])c1cccc(/C=N/Nc2nc(N3CCOCC3)nc(N3CCOCC3)n2)c1	.	.	73	.	.	.
CCNC(=S)NCc1ccco1	.	.	59	.	.	.
COc1cccc(NC(=O)CN(C)CC(=O)Nc2ccc(C)c(S(=O)(=O)N3CCOCC3)c2)c1	/	/	/	/	/	.
OCCN1CCN(CCOc2ccccc2-c2ccccc2)CC1	.	.	.	.	.	.
N#C/C(=C/c1ccc(CNS(=O)(=O)c2ccccc2)o1)C(N)=O	.	.	50.8	.	.	.
Brc1ccc(OCCCN2CCOCC2)cc1	.	.	94.5	.	.	.
Nc1nc(N)nc(-c2cc(F)ccc2O)n1	/	/	/	/	/	.
N#CC1=C(SCc2ccccc2)NC(=O)CC1c1ccccc1 (centres undefined)	.	.	.	.	.	.
Cc1ccc(S(=O)(=O)N2CCN(C(=O)c3cc4c(s3)CCCC4)CC2)c(C)c1	/	/	/	/	/	.
Cc1cc2ccccn2c1C(C[N+](=O)[O-])c1ccc(N(C)C)cc1 (centres undefined)	.	.	89	.	.	.
CCOC(=O)C1(CCc2ccccc2)CCN(Cc2ccc(C(=O)OC)cc2)CC1	/	/	/	/	/	.
CC(NC(=O)Cn1cccc1C(=O)c1ccccc1)c1ccc2c(c1)OCCO2 (centres undefined)	.	.	89	.	.	.
O=Nc1c(O)n(Cc2ccc(Cl)c(Cl)c2)c2ccccc12	.	.	77.0	.	.	.
CC(C)C(=O)Nc1ccc(C(=O)c2ccccc2)cc1	.	.	99.0	.	.	.
COc1ccccc1CNC(=O)CSc1ccc(-c2ccncc2)nn1	.	.	94	.	.	.
CCOc1ccc(OCC)c(S(=O)(=O)NCCCN2CCOCC2)c1	.	.	.	.	.	.
O=c1cc(-c2ccc(O)c(-c3c(O)cc(O)c4c(=O)cc(-c5ccc(O)cc5)oc34)c2)oc2cc(O)cc(O)c12	.	.	.	.	.	.
CN1CCN(C(=O)CSc2nc(-c3cccs3)ccc2C#N)CC1	.	.	95.0	.	.	.
C=CCSc1nc2ccccc2n1C(=O)/C=C/c1cc(OC)c(OC)c(OC)c1	.	.	.	.	.	.
COc1ccc(C)cc1NC(=O)c1nnn(Cc2cccc(C(F)(F)F)c2)c1N	.	.	.	.	.	.
SMILES	Redox H2O2 prof	G6PDH counter	Lmaj promast	Diaph inh CS	Diaph act CS	PfGluPho inh
COc1ccccc1NC(=S)N1CCN(C/C=C/c2ccccc2)CC1	.	.	67.3	.	.	.
CCN1CCN(CCCNC(=O)c2csc3c2CCCCC3)CC1	.	.	99.5	.	.	.
CCOC(=O)c1c(NC(=O)C(=O)N/N=C/c2ccccc2O)sc2c1CCCCC2	.	.	98.7	.	.	.
CCCN1C2CCCC1CC(NC(=S)Nc1ccc(OC)cc1)C2 (centres undefined)	.	.	.	.	.	.
CCN(c1ccccc1)S(=O)(=O)c1cc(C(=O)Oc2ccc3c(C)cc(=O)oc3c2)ccc1C	.	.	67	.	.	.
O=C(C1CC1)N1CCc2cc(S(=O)(=O)N3CCOCC3)ccc21	.	.	.	.	.	.
NC(=O)c1nc(-c2ccco2)nc2c1[nH]c(=O)n2-c1ccc(Cl)c(Cl)c1	/	/	/	/	/	.
O=C(NN1CCOCC1)c1cc(-c2ccc(Br)cc2)nc2ccccc12	.	.	58.5	.	.	.
CCn1c(O)c(N=NC(=O)c2cccs2)c2ccccc21	.	.	.	.	.	.
Cc1cc(C)c(-n2nnnc2SCC(=O)c2cc3ccccc3o2)c(C)c1	/	/	/	/	/	.
c1ccc(CN(Cc2ccco2)C(c2ccncc2)c2nnnn2C2CCCC2)cc1 (centres undefined)	.	.	95	.	.	.
CC(=O)c1ccc(OCC(=O)N2CCCC(Nc3ccc(C)c(C)c3)C2)cc1 (centres undefined)	/	/	/	/	/	.
C=CCc1cc(C=O)cc(OC)c1OCc1c(Cl)cccc1Cl	.	.	79	.	.	.
COc1ccc(C2Oc3ccccc3C3=C2C(c2cccs2)n2ncnc2N3)cc1 (centres undefined)	.	.	69	.	.	.
COc1ccc(C(=S)N2CCOCC2)cc1OS(=O)(=O)c1ccccc1[N+](=O)[O-]	.	.	.	.	.	.
CCN(CC)CC#CCC(O)(c1ccccc1)c1ccc(Br)cc1 (centres undefined)	.	.	.	.	.	.
CC(=O)c1cc(CN2CCN(Cc3ccccc3)C(CCO)C2)cs1 (centres undefined)	.	.	65.4	.	.	.
CC1CCN(c2c(NCC3CCC(C(=O)NCCCc4ccccc4)CC3)c(=O)c2=O)CC1 (centres undefined)	/	/	/	/	/	.
CCC(=O)Nc1ccc(Nc2ccccc2)cc1	.	.	93.3	.	.	.
N#Cc1c(N)nc2c3c(sc(=N)c2c1N)NC(=O)CC3c1ccccc1 (centres undefined)	.	.	.	.	.	.
CC(=O)NC(c1cc(Cl)c2cccnc2c1O)C1CC1 (centres undefined)	/	/	/	/	/	.
CCOC(=O)c1cnc(SCc2nc(N)nc(Nc3ccc(C)cc3)n2)nc1N	.	.	.	.	.	.
CN1CCN(CC(=O)Nc2c(C(=O)c3ccccc3)oc3ccccc23)CC1	/	/	/	/	/	.
CC1=NN(c2ccc(Cl)cc2)C(=O)/C1=C\c1cccn1-c1ccc(S(N)(=O)=O)cc1	.	.	50	.	.	.
CCOc1ccccc1OCCNC1CCCC1	.	.	.	.	.	.
SMILES	Redox H2O2 prof	G6PDH counter	Lmaj promast	Diaph inh CS	Diaph act CS	PfGluPho inh
OCCC1CN(Cc2ccc(-c3ccco3)cc2)CCN1Cc1ccsc1 (centres undefined)	.	.	76	.	.	.
Fc1ccc(NC(=S)Nc2ccc3nccnc3c2)cc1	.	.	.	64.4	.	.
O=C(Nc1ccc(NC(=O)c2cccc([N+](=O)[O-])c2)cc1)c1cccc([N+](=O)[O-])c1	/	/	/	/	/	.
O=C(Nc1nnc(CCN2CCCCC2)s1)c1ccccc1Cl	.	.	.	.	.	.
CCCCOc1ccc(C(=O)C(CN2CCOCC2)c2ccccc2)cc1 (centres undefined)	.	.	101	.	.	.
CC(c1ccccc1)N1CCN(C(=O)CCl)CC1 (centres undefined)	.	.	76	.	.	.
